# Experimental data reported in ChEMBL document CHEMBL3414524, “Synthesis, carbonic anhydrase inhibition and cytotoxic activity of novel chromone-based sulfonamide derivatives” (Eur J Med Chem, 2015).
# What was measured:
# Carbonic anhydrase 1 = Carbonic anhydrase 1 (Homo sapiens, UniProt P00915); assay: Inhibition of human cytosolic form of carbonic anhydrase-1 assessed as CO2 hydration activity incubated for 15 mins prior to testing by stopped flow method
# MCF7 [1] = assay: Cytotoxicity against human MCF7 cells after 72 hrs by sulforhodamine B assay; type: functional, cell-based; settings: MCF7, 72 h
# Summary of the method: (§1)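 Cells in log phase were plated at 1000-2000 cells/well. After 24 h they were exposed to a range of concentrations for 72 h, then fixed with 10% TCA for 1 h at 4 °C. IC50 came from a Boltzmann sigmoidal nonlinear fit, as the mean of three separate experiments.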
# A549 [2] = assay: Cytotoxicity against human A549 cells after 72 hrs by sulforhodamine B assay; type: functional, cell-based; settings: A549, 72 h
# Summary of the method: as §1, with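 “°C. Staining used 0.4% SRB in 1% acetic acid for 10 min at room temperature, with the dye solubilized in Tris-HCl and OD read at 564 nm.” for “°C.”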
# Carbonic anhydrase 9 = Carbonic anhydrase 9 (Homo sapiens, UniProt Q16790); assay: Inhibition of human membrane associated form of carbonic anhydrase-9 assessed as CO2 hydration activity incubated for 15 mins prior to testing by stopped flow method
# Carbonic anhydrase 2 = Carbonic anhydrase 2 (Homo sapiens, UniProt P00918); assay: Inhibition of human cytosolic form of carbonic anhydrase-2 assessed as CO2 hydration activity incubated for 15 mins prior to testing by stopped flow method
# Carbonic anhydrase 12 = Carbonic anhydrase 12 (Homo sapiens, UniProt O43570); assay: Inhibition of human membrane associated form of carbonic anhydrase-12 assessed as CO2 hydration activity incubated for 15 mins prior to testing by stopped flow method
# Sequence of Carbonic anhydrase 12 (O43570 whole entry): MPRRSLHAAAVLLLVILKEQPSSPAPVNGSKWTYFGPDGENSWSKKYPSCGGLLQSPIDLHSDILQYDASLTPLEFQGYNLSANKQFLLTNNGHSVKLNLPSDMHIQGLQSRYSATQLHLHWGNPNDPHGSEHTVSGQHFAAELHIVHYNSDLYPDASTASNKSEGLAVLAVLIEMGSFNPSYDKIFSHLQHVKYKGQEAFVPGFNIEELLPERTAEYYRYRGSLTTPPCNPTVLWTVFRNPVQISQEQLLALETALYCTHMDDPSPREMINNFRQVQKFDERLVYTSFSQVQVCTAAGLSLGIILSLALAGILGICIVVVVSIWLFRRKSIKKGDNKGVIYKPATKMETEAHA
# A549 [3] = assay: Induction of apoptosis in human A549 cells assessed as necrotic cells at 0.5 uM after 24 hrs by annexin V-FITC/propidium iodide staining-based flow cytometric analysis (reference value: 2.04%); type: functional
# Summary of the method: (§2)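 Cells were seeded at 1 x 10^5 cells/ml and held 24 h at 37 °C in 5% CO2, then treated for a further 24 h. They were harvested with 0.25% trypsin, washed twice in Ca2+/Mg2+-free PBS and adjusted to 1 x 10^6 cells/ml. Staining with annexin V-FITC/PI ran 30 min in the dark at room temperature, in binding buffer, with flow cytometry within 1 h. Untreated cells served as control.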
# MCF7 [4] = assay: Induction of apoptosis in human MCF7 cells assessed as early apoptotic cells at 0.72 uM after 24 hrs by annexin V-FITC/propidium iodide staining-based flow cytometric analysis relative to control; type: functional; summary of the method: as §2
# MCF7 [5] = assay: Induction of apoptosis in human MCF7 cells assessed as necrotic cells at 0.72 uM after 24 hrs by annexin V-FITC/propidium iodide staining-based flow cytometric analysis (reference value: 1.58%); type: functional; summary of the method: as §2
# MCF7 [6] = assay: Induction of apoptosis in human MCF7 cells assessed as viable cells at 0.72 uM after 24 hrs by annexin V-FITC/propidium iodide staining-based flow cytometric analysis (reference value: 98.41%); type: functional; settings: MCF7, 24 h, read-out: Activity; summary of the method: as §2
# A549 [7] = assay: Induction of apoptosis in human A549 cells assessed as late apoptotic cells at 0.5 uM after 24 hrs by annexin V-FITC/propidium iodide staining-based flow cytometric analysis relative to control; type: functional; summary of the method: as §2
# A549 [8] = assay: Induction of apoptosis in human A549 cells assessed as early apoptotic cells at 0.5 uM after 24 hrs by annexin V-FITC/propidium iodide staining-based flow cytometric analysis (reference value: 1.9%); type: functional; summary of the method: as §2
# MCF7 [9] = assay: Induction of apoptosis in human MCF7 cells assessed as late apoptotic cells at 0.72 uM after 24 hrs by annexin V-FITC/propidium iodide staining-based flow cytometric analysis (reference value: 0.01%); type: functional; summary of the method: as §2
# A549 [10] = assay: Induction of apoptosis in human A549 cells assessed as viable cells at 0.5 uM after 24 hrs by annexin V-FITC/propidium iodide staining-based flow cytometric analysis (reference value: 96.06%); type: functional; settings: A549, 24 h, read-out: Activity; summary of the method: as §2
# Sequence of Carbonic anhydrase 1 (P00915 whole entry): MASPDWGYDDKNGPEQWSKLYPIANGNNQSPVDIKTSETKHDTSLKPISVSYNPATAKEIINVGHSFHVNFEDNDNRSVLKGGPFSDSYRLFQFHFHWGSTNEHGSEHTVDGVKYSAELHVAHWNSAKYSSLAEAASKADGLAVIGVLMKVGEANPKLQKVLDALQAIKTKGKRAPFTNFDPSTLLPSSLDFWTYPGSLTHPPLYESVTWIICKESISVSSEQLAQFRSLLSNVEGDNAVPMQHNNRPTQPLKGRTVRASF
SMILES,Ki (Carbonic anhydrase 1),IC50 (MCF7 [1]),IC50 (A549 [2]),Ki (Carbonic anhydrase 9),also measured
CCOC1Oc2ccccc2C(=O)/C1=C/Nc1ccc(S(=O)(=O)Nc2ccccn2)cc1 (centres undefined),> 10 µM,28.8 µM,39.1 µM,20.9 nM,Ki (Carbonic anhydrase 2): > 10 µM; Ki (Carbonic anhydrase 12): 62 nM
NS(=O)(=O)c1ccc(NCc2coc3ccccc3c2=O)cc1,,0.72 µM,0.5 µM,29.8 nM,Activity (A549 [3]): 0.06%; Activity (MCF7 [4]): 94.12%; Activity (MCF7 [5]): 0%; viability at 0.72 µM (MCF7 [6]): 5.16%; Activity (A549 [7]): 1.64%; Activity (A549 [8]): 74.77%; Activity (MCF7 [9]): 0.72%; viability at 0.5 µM (A549 [10]): 23.5%
CCOC1Oc2ccccc2C(=O)/C1=C/Nc1ccc(S(N)(=O)=O)cc1 (centres undefined),,22.2 µM,33.4 µM,,
CCOC1Oc2ccccc2C(=O)/C1=C/Nc1ccc(S(=O)(=O)Nc2cc(C)on2)cc1 (centres undefined),> 10 µM,25.8 µM,57.2 µM,23.8 nM,Ki (Carbonic anhydrase 2): > 10 µM
CCOC1Oc2ccccc2C(=O)/C1=C/Nc1ccc(S(=O)(=O)Nc2ncccn2)cc1 (centres undefined),,30.1 µM,> 100 µM,,
CCOC1Oc2ccccc2C(=O)/C1=C/Nc1ccc(S(=O)(=O)Nc2nc(C)cc(C)n2)cc1 (centres undefined),> 10 µM,45.6 µM,36.4 µM,37.6 nM,Ki (Carbonic anhydrase 2): > 10 µM
CCOC1Oc2ccccc2C(=O)/C1=C/Nc1ccc(S(=O)(=O)Nc2nccs2)cc1 (centres undefined),> 10 µM,48.6 µM,> 100 µM,19.9 nM,Ki (Carbonic anhydrase 2): > 10 µM
Cc1cc(NS(=O)(=O)c2ccc(NCc3coc4ccccc4c3=O)cc2)no1,> 10 µM,34.5 µM,59.7 µM,32.1 nM,Ki (Carbonic anhydrase 2): > 10 µM
O=c1c(CNc2ccc(S(=O)(=O)Nc3ncccn3)cc2)coc2ccccc12,,> 100 µM,85.2 µM,,
Cc1cc(C)nc(NS(=O)(=O)c2ccc(NCc3coc4ccccc4c3=O)cc2)n1,,93.6 µM,55.8 µM,,
O=c1c(CNc2ccc(S(=O)(=O)Nc3nccs3)cc2)coc2ccccc12,,58.6 µM,25.6 µM,,
O=c1c(CNc2ccc(S(=O)(=O)Nc3ccccn3)cc2)coc2ccccc12,,> 100 µM,> 100 µM,,
NS(=O)(=O)c1ccc(NC2=NC(=O)/C(=C\c3coc4ccccc4c3=O)S2)cc1,0.399 µM,8.91 µM,2.23 µM,14.3 nM,
Cc1cc(NS(=O)(=O)c2ccc(NC3=NC(=O)/C(=C\c4coc5ccccc5c4=O)S3)cc2)no1,,> 100 µM,> 100 µM,,
O=C1N=C(Nc2ccc(S(=O)(=O)Nc3ncccn3)cc2)S/C1=C/c1coc2ccccc2c1=O,> 10 µM,82.6 µM,> 100 µM,24.7 nM,Ki (Carbonic anhydrase 2): > 10 µM
Cc1cc(C)nc(NS(=O)(=O)c2ccc(NC3=NC(=O)/C(=C\c4coc5ccccc5c4=O)S3)cc2)n1,,> 100 µM,> 100 µM,,

SMILES,Ki (Carbonic anhydrase 1),IC50 (MCF7 [1]),IC50 (A549 [2]),Ki (Carbonic anhydrase 9),also measured
O=C1N=C(Nc2ccc(S(=O)(=O)Nc3nccs3)cc2)S/C1=C/c1coc2ccccc2c1=O,,> 100 µM,> 100 µM,,
O=C1N=C(Nc2ccc(S(=O)(=O)Nc3ccccn3)cc2)S/C1=C/c1coc2ccccc2c1=O,> 10 µM,47.1 µM,> 100 µM,25.6 nM,
NS(=O)(=O)c1ccc(N2C(=O)/C(=C/c3coc4ccccc4c3=O)N=C2c2ccccc2)cc1,8 µM,11.5 µM,1.73 µM,23 nM,
Cc1cc(NS(=O)(=O)c2ccc(N3C(=O)/C(=C/c4coc5ccccc5c4=O)N=C3c3ccccc3)cc2)no1,> 10 µM,30 µM,> 100 µM,25.2 nM,
O=C1/C(=C/c2coc3ccccc3c2=O)N=C(c2ccccc2)N1c1ccc(S(=O)(=O)Nc2ncccn2)cc1,,> 100 µM,40.5 µM,,
Cc1cc(C)nc(NS(=O)(=O)c2ccc(N3C(=O)/C(=C/c4coc5ccccc5c4=O)N=C3c3ccccc3)cc2)n1,,99.7 µM,63.2 µM,,
O=C1/C(=C/c2coc3ccccc3c2=O)N=C(c2ccccc2)N1c1ccc(S(=O)(=O)Nc2nccs2)cc1,,88.5 µM,88.4 µM,,
O=C1/C(=C/c2coc3ccccc3c2=O)N=C(c2ccccc2)N1c1ccc(S(=O)(=O)Nc2ccccn2)cc1,,> 100 µM,> 100 µM,,
NS(=O)(=O)c1ccc(N2C(=O)/C(=C/c3coc4ccccc4c3=O)N=C2c2ccc(Cl)cc2)cc1,> 10 µM,24.3 µM,13.8 µM,18.4 nM,
Cc1cc(NS(=O)(=O)c2ccc(N3C(=O)/C(=C/c4coc5ccccc5c4=O)N=C3c3ccc(Cl)cc3)cc2)no1,,> 100 µM,> 100 µM,,
O=C1/C(=C/c2coc3ccccc3c2=O)N=C(c2ccc(Cl)cc2)N1c1ccc(S(=O)(=O)Nc2ncccn2)cc1,,> 100 µM,59 µM,,
Cc1cc(C)nc(NS(=O)(=O)c2ccc(N3C(=O)/C(=C/c4coc5ccccc5c4=O)N=C3c3ccc(Cl)cc3)cc2)n1,,93.9 µM,52.6 µM,,
O=C1/C(=C/c2coc3ccccc3c2=O)N=C(c2ccc(Cl)cc2)N1c1ccc(S(=O)(=O)Nc2nccs2)cc1,,> 100 µM,> 100 µM,,
O=C1/C(=C/c2coc3ccccc3c2=O)N=C(c2ccc(Cl)cc2)N1c1ccc(S(=O)(=O)Nc2ccccn2)cc1,,> 100 µM,> 100 µM,,
COc1cccc2c1C(=O)c1c(O)c3c(c(O)c1C2=O)C[C@@](O)(C(=O)CO)C[C@@H]3O[C@H]1C[C@H](N)[C@H](O)[C@H](C)O1 [DOXORUBICIN],,,26.8 µM,,
